Laboratory results as given in ChEMBL document CHEMBL1145384, “Novel C-6 fluorinated acyclic side chain pyrimidine derivatives: synthesis, (1)H and (13)C NMR conformational studies, and antiviral and cytostatic evaluations” (J Med Chem, 2007).

Assays:
[1] = tested on: HEp-2; assay: Growth inhibition of Hep2 cells after 72 hrs by MTT assay; format: functional, cell-based; conditions: Homo sapiens, HEp-2, 72 h
In short: (§1)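 Tumor lines grown as monolayers in DMEM with 10% FBS, 2 mM L-glutamine and penicillin. Freshly diluted compounds added, solvent tested at matching concentrations; after 72 h growth measured by MTT. IC50 obtained by linear regression of concentrations bracketing 50% growth; mean of three separate experiments.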

[2] = tested on: HeLa; assay: Growth inhibition of HeLa cells after 72 hrs by MTT assay; format: functional, cell-based; conditions: Homo sapiens; in short: as §1
[3] = tested on: MCF7; assay: Growth inhibition of MCF7 cells after 72 hrs by MTT assay; format: functional, cell-based; conditions: Homo sapiens, MCF7, 72 h; in short: as §1
[4] = tested on: Sindbis virus; assay: Antiviral activity against sindbis virus in Vero cells assessed as reduction of virus plaque formation after 7 days; format: functional, organism-based; conditions: 168 h
[5] = tested on: SW-620; assay: Growth inhibition of SW620 cells after 72 hrs by MTT assay; format: functional, cell-based; conditions: Homo sapiens, SW-620, 72 h; in short: as §1
[6] = tested on: Human betaherpesvirus 5; assay: Antiviral activity against human cytomegalovirus AD169 in HEL cells assessed as reduction of plaque formation after 7 days; format: functional, organism-based; conditions: Human betaherpesvirus 5, AD169, HEL, 168 h
In short: (§2)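 Confluent HEL fibroblasts infected with HCMV (Davis or AD-169) at 100 PFU per well; after 2 h adsorption, residual virus removed and medium with serial compound concentrations added (duplicate wells). Incubated 7 days; EC50 taken as concentration reducing plaque formation by 50%.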

[7] = Cytotoxicity against HEL cells assessed as cell growth after 7 days; format: cell-based; conditions: human
[8] = tested on: MIA PaCa-2; assay: Growth inhibition of MiaPaCa2 cells after 72 hrs by MTT assay; format: functional, cell-based; conditions: Homo sapiens, MIA PaCa-2, 72 h; in short: as §1
[9] = tested on: CCRF-CEM; assay: Growth inhibition of human CEM cells after 72 hrs by MTT assay; format: functional, cell-based
[10] = tested on: Human alphaherpesvirus 3; assay: Antiviral activity against thymidine kinase expressing Varicella-Zoster virus OKA assessed as reduction of plaque formation; format: functional, organism-based; conditions: Human alphaherpesvirus 3, OKA
[11] = Cytotoxicity against HEL cells assessed as cell morphology after 7 days; format: cell-based; conditions: human
In short: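 Uninfected confluent HEL cultures exposed to compounds; MCC recorded as lowest concentration producing a microscopically detectable alteration of normal cell morphology at day 7.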

[12] = tested on: Human betaherpesvirus 5; assay: Antiviral activity against human cytomegalovirus Davis in HEL cells assessed as reduction of plaque formation after 7days; format: functional, organism-based; conditions: Human betaherpesvirus 5, Davis, 168 h; in short: as §2
[13] = tested on: L1210; assay: Growth inhibition of mouse L1210 cells after 72 hrs by MTT assay; format: functional, cell-based; conditions: L1210, 72 h
[14] = tested on: Coxsackievirus B4; assay: Antiviral activity against coxsackie B4 virus in HeLa cells assessed as reduction of virus plaque formation after 7 days; format: functional, organism-based; conditions: Enterovirus B, 168 h
[15] = tested on: Punta Toro virus; assay: Antiviral activity against Punta Toro virus in Vero cells assessed as reduction of virus plaque formation after 7 days; format: functional, organism-based; conditions: 168 h
[16] = tested on: Human alphaherpesvirus 3; assay: Antiviral activity against thymidine kinase deficient Varicella-Zoster virus 07/1 assessed as reduction of plaque formation; format: functional, organism-based; conditions: Human alphaherpesvirus 3, 07/1
In short: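 Plaque reduction assay in HEL cells against TK+ (OKA) and TK- (07/1) VZV strains; virus input 100 PFU; EC50 as concentration giving 50% plaque reduction.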

[17] = tested on: Human respirovirus 3; assay: Antiviral activity against parainfluenza 3 virus in Vero cells assessed as reduction of virus plaque formation after 7 days; format: functional, organism-based; conditions: Human respirovirus 3, Vero, 168 h
[18] = Growth inhibition of human Molt4/C8 cells after 72 hrs by MTT assay; format: functional, cell-based; conditions: MOLT-4, 72 h
[19] = tested on: Mammalian orthoreovirus 1; assay: Antiviral activity against reovirus1 virus in Vero cells assessed as reduction of virus plaque formation after 7 days; format: functional, organism-based; conditions: Mammalian orthoreovirus 1, Vero, 168 h

Structure (SMILES)	IC50 [1]	IC50 [2]	IC50 [3]	EC50 [4]	IC50 [5]	EC50 [6]	CC50 at 168 h [7]	IC50 [8]	IC50 [9]	EC50 [10]	MCC at 168 h [11]	EC50 [12]	IC50 [13]	EC50 [14]	EC50 [15]	EC50 [16]	EC50 [17]	IC50 [18]	EC50 [19]
COc1cc(CC(C)(O)c2ccc(F)cc2)nc(OC)n1 (stereo not given)	> 100 µM	> 100 µM	> 100 µM	> 200 µM	> 100 µM	> 100 µM	> 100 µM	> 100 µM	> 200 µM	> 100 µM	> 100 µM	59 µM	> 200 µM	40 µM	120 µM	> 100 µM	120 µM	> 200 µM	200 µM
COc1cc(/C=C(/O)C(F)(F)F)nc(OC)n1	> 200 µM	> 200 µM	> 200 µM	> 100 µM	> 200 µM	> 80 µM	> 100 µM	> 200 µM	> 200 µM	> 100 µM	> 100 µM	> 100 µM	> 200 µM	> 200 µM	> 100 µM	> 100 µM	> 100 µM	80 µM	> 100 µM
COc1nc(C)c(Br)c(OC)n1	> 100 µM	> 100 µM	> 100 µM	> 200 µM	> 100 µM	> 100 µM	18 µM	> 100 µM	> 200 µM	> 100 µM	≥ 100 µM	> 100 µM	> 200 µM	> 200 µM	> 200 µM	88 µM	> 200 µM	> 200 µM	> 200 µM
CC(=O)OC(C)(Cc1cc(O)nc(O)n1)Cc1ccccc1F (stereo not given)	> 200 µM	> 200 µM	> 200 µM	> 124 µM	> 200 µM	> 100 µM	> 100 µM	> 200 µM	> 200 µM	> 100 µM	> 100 µM	> 100 µM	> 200 µM	> 200 µM	> 124 µM	> 100 µM	> 124 µM	> 200 µM	> 124 µM
COc1cc(CC(C)(O)C(F)(F)F)nc(OC)n1 (stereo not given)	> 200 µM	> 200 µM	> 200 µM	> 200 µM	> 200 µM	> 100 µM	> 100 µM	> 200 µM	> 200 µM	> 100 µM	> 100 µM	> 100 µM	> 200 µM	> 200 µM	> 200 µM	> 100 µM	> 200 µM	> 200 µM	> 200 µM
COc1nc(CC(C)(O)C(F)(F)F)c(-c2ccccc2)c(OC)n1 (stereo not given)	19 µM	17 µM	> 17 µM	> 40 µM	20 µM	> 0.8 µM	35 µM	20 µM	70 µM	> 20 µM	4 µM	> 0.8 µM	82 µM	> 40 µM	> 40 µM	> 20 µM	> 40 µM	118 µM	> 40 µM
COc1cc(CC(C)(CF)OC(C)=O)nc(OC)n1 (stereo not given)	17.7 µM	11.7 µM	18 µM	> 29 µM	30 µM	> 14.7 µM	50 µM	39 µM	20.6 µM	8.1 µM	73.5 µM	> 14.7 µM	21.7 µM	> 147 µM	> 29 µM	7.4 µM	> 29 µM	47.8 µM	> 29 µM
CC(=O)OC(C)(CF)Cc1cc(O)nc(O)n1 (stereo not given)	> 200 µM	> 200 µM	> 200 µM	> 200 µM	> 200 µM	> 100 µM	> 100 µM	> 200 µM	> 200 µM	> 100 µM	> 100 µM	> 100 µM	> 200 µM	> 200 µM	> 200 µM	> 100 µM	> 200 µM	> 200 µM	> 200 µM
COc1cc(/C=C(\C)c2ccc(F)cc2)nc(OC)n1	20 µM	17 µM	16 µM	> 40 µM	56 µM	> 20 µM	88 µM	> 100 µM	74 µM	> 20 µM	100 µM	> 20 µM	> 200 µM	> 40 µM	40 µM	> 20 µM	> 40 µM	> 200 µM	> 40 µM
COc1cc(/C=C(\O)C(F)(F)C(F)(F)F)nc(OC)n1	55.4 µM	26.3 µM	76 µM	> 100 µM	45 µM	> 100 µM	≥ 60 µM	≥ 100 µM	9.7 µM	> 100 µM	> 100 µM	> 100 µM	80 µM	> 100 µM	> 100 µM	> 100 µM	> 100 µM	43 µM	> 100 µM
